What was measured:
Type in all cases: functional
[1] = test system: SK-MEL-5; test: Antitumor activity against human SK-MEL-5 cells after 48 hrs by Sulforhodamine B assay; details: SK-MEL-5, 48 h
In short: (§1)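 NCI 60-cell-line screen. Secondary five-dose test at 100, 10, 1.0, 0.1 and 0.01 µM with continuous drug exposure for 48 h. Cell growth was estimated by sulforhodamine B protein staining. […] LC50 was also reported.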

[2] = Antitumor activity against human SF539 cells after 48 hrs by Sulforhodamine B assay; details: SF-539, 48 h; in short: as §1
[3] = test system: A549; test: Antitumor activity against human A549 cells after 48 hrs by Sulforhodamine B assay; details: A549, 48 h; in short: as §1
[4] = Antitumor activity against human RPMI8226 cells after 48 hrs by Sulforhodamine B assay; details: RPMI-8226, 48 h; in short: as §1
[5] = test system: CCRF-CEM; test: Antitumor activity against human CCRF-CEM cells after 48 hrs by Sulforhodamine B assay; in short: as §1
[6] = test system: HOP-62; test: Antitumor activity against human HOP62 cells after 48 hrs by Sulforhodamine B assay; details: HOP-62, 48 h; in short: as §1
[7] = Antitumor activity against human HCT15 cells after 48 hrs by Sulforhodamine B assay; details: HCT-15, 48 h; in short: as §1
[8] = Antitumor activity against human SKOV3 cells after 48 hrs by Sulforhodamine B assay; details: SK-OV-3, 48 h; in short: as §1
[9] = Antitumor activity against human PC3 cells after 48 hrs by Sulforhodamine B assay; details: PC-3, 48 h; in short: as §1
[10] = Antitumor activity against human MOLT4 cells after 48 hrs by Sulforhodamine B assay; details: MOLT-4, 48 h; in short: as §1
[11] = test system: T47D; test: Antitumor activity against human T47D cells after 48 hrs by Sulforhodamine B assay; in short: as §1
[12] = Antitumor activity against human Hs 578T cells after 48 hrs by Sulforhodamine B assay; in short: as §1
[13] = test system: SNB-19; test: Antitumor activity against human SNB19 cells after 48 hrs by Sulforhodamine B assay; details: SNB-19, 48 h; in short: as §1
[14] = Antitumor activity against human COLO205 cells after 48 hrs by Sulforhodamine B assay; details: COLO 205, 48 h; in short: as §1
[15] = test system: KM12; test: Antitumor activity against human KM12 cells after 48 hrs by Sulforhodamine B assay; details: KM12, 48 h; in short: as §1
[16] = Antitumor activity against human BT549 cells after 48 hrs by Sulforhodamine B assay; details: BT-549, 48 h; in short: as §1
[17] = test system: M14; test: Antitumor activity against human M14 cells after 48 hrs by Sulforhodamine B assay; details: M14, 48 h; in short: as §1
[18] = Antitumor activity against human UACC62 cells after 48 hrs by Sulforhodamine B assay; details: UACC-62, 48 h; in short: as §1
[19] = test system: SNB-75; test: Antitumor activity against human SNB75 cells after 48 hrs by Sulforhodamine B assay; details: SNB-75, 48 h; in short: as §1
[20] = Antitumor activity against human HOP92 cells after 48 hrs by Sulforhodamine B assay; details: HOP-92, 48 h; in short: as §1
[21] = test system: NCI-H522; test: Antitumor activity against human NCI-H522 cells after 48 hrs by Sulforhodamine B assay; details: NCI-H522, 48 h; in short: as §1
[22] = test system: DU-145; test: Antitumor activity against human DU145 cells after 48 hrs by Sulforhodamine B assay; details: DU-145, 48 h; in short: as §1
[23] = test system: SF-268; test: Antitumor activity against human SF268 cells after 48 hrs by Sulforhodamine B assay; details: SF-268, 48 h; in short: as §1
[24] = test system: MCF7; test: Antitumor activity against human MCF7 cells after 48 hrs by Sulforhodamine B assay; details: MCF7, 48 h; in short: as §1
[25] = test system: NCI-H460; test: Antitumor activity against human NCI-H460 cells after 48 hrs by Sulforhodamine B assay; details: NCI-H460, 48 h; in short: as §1
[26] = Antitumor activity against human HCT116 cells after 48 hrs by Sulforhodamine B assay; details: HCT-116, 48 h; in short: as §1
[27] = test system: SW-620; test: Antitumor activity against human SW620 cells after 48 hrs by Sulforhodamine B assay; details: SW-620, 48 h; in short: as §1
[28] = Antitumor activity against human HCC2998 cells after 48 hrs by Sulforhodamine B assay; details: HCC 2998, 48 h; in short: as §1
[29] = test system: MDA-MB-468; test: Antitumor activity against human MDA-MB-468 cells after 48 hrs by Sulforhodamine B assay; details: MDA-MB-468, 48 h; in short: as §1
[30] = Antitumor activity against human LOXIMVI cells after 48 hrs by Sulforhodamine B assay; details: LOX IMVI; in short: as §1
[31] = test system: Malme-3M; test: Antitumor activity against human MALME-3M cells after 48 hrs by Sulforhodamine B assay; in short: as §1
[32] = test system: NCI-H23; test: Antitumor activity against human NCI-H23 cells after 48 hrs by Sulforhodamine B assay; details: NCI-H23, 48 h; in short: as §1
[33] = test system: SK-MEL-2; test: Antitumor activity against human SK-MEL-2 cells after 48 hrs by Sulforhodamine B assay; details: SK-MEL-2, 48 h; in short: as §1
[34] = test system: NCI-H226; test: Antitumor activity against human NCI-H226 cells after 48 hrs by Sulforhodamine B assay; details: NCI-H226, 48 h; in short: as §1
[35] = test system: HL-60(TB); test: Antitumor activity against human HL-60(TB) cells after 48 hrs by Sulforhodamine B assay; details: HL-60, 48 h; in short: as §1
[36] = test system: MDA-MB-435; test: Antitumor activity against human MDA-MB-435 cells after 48 hrs by Sulforhodamine B assay; details: MDA-MB-435, 48 h; in short: as §1
[37] = test system: SK-MEL-28; test: Antitumor activity against human SK-MEL-28 cells after 48 hrs by Sulforhodamine B assay; details: SK-MEL-28, 48 h; in short: as §1
[38] = Antitumor activity against human NCI-ADR-RES cells after 48 hrs by Sulforhodamine B assay; in short: as §1
[39] = test system: K562; test: Antitumor activity against human K562 cells after 48 hrs by Sulforhodamine B assay; details: K562, 48 h; in short: as §1
[40] = read-out: LC50 (the source's name)

Cc1ccc(C2=Nc3c(N)ncnc3NC(c3sc(Cl)nc3Cl)C2)cc1 (stereo not drawn)
GI50 [1]: 3.69 µM
CC50 [1, 40]: 37.3 µM
GI50 [2]: 2.69 µM
CC50 [2, 40]: 33.1 µM
GI50 [3]: 5.02 µM
CC50 [3, 40]: 52.5 µM
GI50 [4]: 4.99 µM
LC50 (concentration causing 50% net cell kill) [4]: > 100 µM
GI50 [5]: 3.21 µM
CC50 [5, 40]: > 100 µM
GI50 [6]: 3.72 µM
LC50 (concentration giving 50% net cell kill) [6]: 48.9 µM
GI50 [7]: 3.05 µM
CC50 [7, 40]: 50.1 µM
GI50 [8]: 3.6 µM
CC50 [8, 40]: 43 µM
GI50 [9]: 5.89 µM
CC50 [9, 40]: 73.1 µM
GI50 [10]: 4.06 µM
LC50 [10]: > 100 µM
GI50 [11]: 3.35 µM
CC50 [11, 40]: > 100 µM
GI50 [12]: 2.44 µM
CC50 [12, 40]: > 100 µM
GI50 [13]: 5.51 µM
LC50 [13]: 47.2 µM
GI50 [14]: 4.18 µM
CC50 [14, 40]: 42.1 µM
GI50 [15]: 3.8 µM
CC50 [15, 40]: 40.4 µM
GI50 [16]: 3.93 µM
CC50 [16, 40]: 40.6 µM
GI50 [17]: 2.64 µM
CC50 [17, 40]: 35.6 µM
GI50 [18]: 3.05 µM
LC50 [18]: 37.2 µM
GI50 [19]: 1.63 µM
LC50 (concentration killing 50% of cells) [19]: 38.1 µM
GI50 [20]: 3.72 µM
CC50 [20, 40]: 45.4 µM
GI50 [21]: 4.05 µM
CC50 [21, 40]: 42.1 µM
GI50 [22]: 11.2 µM
CC50 [22, 40]: 52.4 µM
GI50 [23]: 5.68 µM
CC50 [23, 40]: 67.3 µM
GI50 [24]: 3.56 µM
CC50 [24, 40]: 97.6 µM
GI50 [25]: 4.06 µM
LC50 [25]: 49.4 µM
GI50 [26]: 3.7 µM
CC50 [26, 40]: 37.3 µM
GI50 [27]: 3.42 µM
CC50 [27, 40]: 40.7 µM
GI50 [28]: 10.3 µM
CC50 [28, 40]: 46.8 µM
GI50 [29]: 2.12 µM
LC50 [29]: 41.6 µM
GI50 [30]: 5.39 µM
CC50 [30, 40]: 43.2 µM
GI50 [31]: 6.33 µM
CC50 [31, 40]: 44 µM
GI50 [32]: 8.23 µM
LC50 [32]: 58.7 µM
GI50 [33]: 2.98 µM
LC50 [33]: 35.6 µM
GI50 [34]: 13.7 µM
CC50 [34, 40]: 90.3 µM
GI50 [35]: 2.04 µM
CC50 [35, 40]: > 100 µM
GI50 [36]: 1.47 µM
CC50 [36, 40]: 39 µM
GI50 [37]: 4.26 µM
LC50 [37]: 42.8 µM
GI50 [38]: 3.13 µM
CC50 [38, 40]: 58.5 µM
GI50 [39]: 1.68 µM
CC50 [39, 40]: > 100 µM
